Assay results from ChEMBL document CHEMBL4257590, “Semisynthesis of Platensimycin Derivatives with Antibiotic Activities in Mice via Suzuki-Miyaura Cross-Coupling Reactions” (J Med Chem, 2018).
Values after ≈ are worked out from the molar mass of the structure shown. Active and inactive are the calls of the source. The calls are words filed in the database; no cut-off is given here.

Experiments:
Staphylococcus aureus [1] = assay: Antibacterial activity against Staphylococcus aureus ATCC 29213 after 16 hrs by agar dilution method; assay type: functional; details: ATCC 29213, 16 h
How it was run: (§1)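 Agar dilution in LB agar with compound (from methanol solutions) at final 0.5–64 μg/ml per plate. Strains grown 16 h at 37 °C, 250 rpm in LB broth, adjusted to OD600 0.25±0.05, diluted 10^4-fold; 2 μl spotted per plate, incubated 16 h at 37 °C. MIC = lowest concentration with no visible colonies; at least two independent experiments. Linezolid and PTM as controls.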

Staphylococcus aureus [2] = assay: Antibacterial activity against methicillin-sensitive Staphylococcus aureus isolate 1 after 16 hrs by agar dilution method; assay type: functional; details: isolate 1, 16 h; how it was run: as §1
Staphylococcus aureus [3] = assay: Antibacterial activity against methicillin-sensitive Staphylococcus aureus isolate 2 after 16 hrs by agar dilution method; assay type: functional; details: isolate 2, 16 h; how it was run: as §1
Staphylococcus aureus [4] = assay: Antibacterial activity against methicillin-resistant Staphylococcus aureus isolate 3 after 16 hrs by agar dilution method; assay type: functional; details: isolate 3, 16 h; how it was run: as §1
Staphylococcus aureus [5] = assay: Antibacterial activity against methicillin-resistant Staphylococcus aureus isolate 4 after 16 hrs by agar dilution method; assay type: functional; details: isolate 4, 16 h; how it was run: as §1
Staphylococcus aureus [6] = assay: Antibacterial activity against methicillin-resistant Staphylococcus aureus isolate 5 after 16 hrs by agar dilution method; assay type: functional; details: isolate 5, 16 h; how it was run: as §1
Staphylococcus aureus [7] = assay: Antibacterial activity against methicillin-resistant Staphylococcus aureus isolate 6 after 16 hrs by agar dilution method; assay type: functional; details: isolate 6, 16 h; how it was run: as §1
Staphylococcus aureus [8] = assay: Antibacterial activity against methicillin-resistant Staphylococcus aureus after 18 hrs in presence of 10% human serum by resazurin dye-based assay; assay type: functional
How it was run: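 One clinical MRSA strain grown to exponential phase (OD600 = 0.5), diluted to 10^6 CFU/ml in Mueller-Hinton broth; 100 μl compound dilutions mixed with 100 μl bacteria with or without 10% human serum, 18 h at 37 °C. Resazurin (0.66 mM, 50 μl) then added and read visually.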

Staphylococcus aureus [9] = assay: Antibacterial activity against methicillin-resistant Staphylococcus aureus infected in C57BL/6J mouse assessed as reduction in bacterial load in blood at 50 mg/kg, ip administered 1 and 5 hrs postinfection and measured at 12 hrs post bacterial infection; assay type: functional, organism-based
How it was run: (§2)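 Female C57BL/6J mice, 6–8 weeks, 18–21 g, infected ip with 2 × 10^7 CFU MRSA in 0.2 ml saline with 5% hog gastric mucin. Dosed ip 50 mg/kg at 1 and 5 h post-infection; test agents at 5 mg/mL in 12.5% DMSO/30% propanediol/30% PEG400/27.5% saline, vancomycin in saline, saline control. At 12 h blood and homogenized kidneys plated on LB agar overnight at 37 °C for CFU; n = 5, mean ± SEM, unpaired two-tailed t-test.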

Staphylococcus aureus [10] = assay: Antibacterial activity against methicillin-resistant Staphylococcus aureus infected in C57BL/6J mouse assessed as reduction in bacterial load in kidney at 50 mg/kg, ip administered 1 and 5 hrs postinfection and measured at 12 hrs post bacterial infection; assay type: functional, organism-based; how it was run: as §2
Mus musculus [11] = assay: Toxicity in C57BL/6J mouse infected with methicillin-resistant Staphylococcus aureus assessed as mouse death at 50 mg/kg, […] measured within 48 hrs; assay type: organism-based; details: in vivo, ip
Staphylococcus aureus [12] = assay: Antibacterial activity against methicillin-resistant Staphylococcus aureus infected in C57BL/6J mouse assessed as protection against lethal peritonitis by measuring mouse survival at 50 mg/kg, ip administered 1 and 5 hrs postinfection and measured up to 24 hrs post infection; assay type: functional, organism-based
How it was run: (§3)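 Lethal peritonitis: female C57BL/6J mice, 6–8 weeks, 18–21 g, infected ip with 2 × 10^7 CFU MRSA in 0.5 ml saline with 5% (w/v) mucin. Treated ip 0.2 mL/mouse at 1 and 5 h post-infection (n = 5/group): 50 mg/kg at 5 mg/mL in 12.5% DMSO vehicle, or 10 mg/kg at 1 mg/mL in 2.5% DMSO/30% propanediol/30% PEG400/37.5% saline; vancomycin in saline, saline control. Checked twice daily for survival and body weight over 7 days.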

Mus musculus [13] = assay: Toxicity in C57BL/6J mouse infected with methicillin-resistant Staphylococcus aureus assessed as effect on mouse body weight at 10 mg/kg, ip administered 1 and 5 hrs postinfection and measured for 7 days; assay type: organism-based; details: in vivo, 168 h; how it was run: as §3

For `C[C@]12C[C@@]34C=C(c5cc6cccc7ccc8cccc5c8c76)C(=O)[C@@](C)(CCC(=O)Nc5c(O)ccc(C(=O)O)c5O)[C@@H]3[C@H](C[C@H]1C4)O2`, the MIC (Staphylococcus aureus [1]) was 2 µg/mL (≈ 3.12 µM), the MIC (Staphylococcus aureus [2]) was 2 µg/mL (≈ 3.12 µM) and the MIC (Staphylococcus aureus [3]) was 2 µg/mL (≈ 3.12 µM). For the same molecule, the MIC (Staphylococcus aureus [4]) was 4 µg/mL (≈ 6.23 µM), the MIC (Staphylococcus aureus [5]) was 2 µg/mL (≈ 3.12 µM) and the MIC (Staphylococcus aureus [6]) was 4 µg/mL (≈ 6.23 µM). For the same molecule, the MIC (Staphylococcus aureus [7]) was 2 µg/mL (≈ 3.12 µM), the MIC (Staphylococcus aureus [8]) was 4 µg/mL and the Activity (Staphylococcus aureus [9]) was “Active”. For the same molecule, the Activity (Staphylococcus aureus [10]) was “Active”, the Activity (Mus musculus [11]) was “Toxic” and the Activity (Staphylococcus aureus [12]) was “inactive”. For the same molecule, the Activity (Mus musculus [13]) was “Non-Toxic”.
